Experimental findings from ChEMBL document CHEMBL1770105, “Discovery and evaluation of pyrazolo[1,5-a]pyrimidines as neuropeptide Y1 receptor antagonists” (Bioorg Med Chem Lett, 2011) are described below.

As a reminder, the Ki is a dissociation constant, usually derived from enzyme kinetics or from competition with a known ligand. As usually defined, the IC50 is the concentration that inhibits the measured activity by half. By fraction unbound is commonly meant free concentration divided by total concentration. As usually defined, the inhibition in vivo is the share of the control response that was lost under treatment.

Structures are written as SMILES.

Data set [1] deals with T1, Neuropeptide Y receptor type 1 (Homo sapiens, UniProt P25929).
T1 sequence (P25929 whole entry): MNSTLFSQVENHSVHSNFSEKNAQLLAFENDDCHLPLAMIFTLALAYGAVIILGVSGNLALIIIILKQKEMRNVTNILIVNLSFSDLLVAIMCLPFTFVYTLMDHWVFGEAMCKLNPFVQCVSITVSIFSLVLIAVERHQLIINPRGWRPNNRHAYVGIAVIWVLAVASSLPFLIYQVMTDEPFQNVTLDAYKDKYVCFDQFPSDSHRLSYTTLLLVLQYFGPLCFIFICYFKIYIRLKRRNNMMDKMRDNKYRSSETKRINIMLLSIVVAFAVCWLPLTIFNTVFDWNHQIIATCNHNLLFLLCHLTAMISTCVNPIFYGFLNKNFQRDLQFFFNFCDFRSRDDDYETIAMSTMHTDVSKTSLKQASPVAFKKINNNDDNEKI
In words: Displacement of [125I]-PYY from human recombinant NPY Y1 receptor overexpressed in membrane of Sf9 cells. The gist of the method:
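Human Y1 receptor: 125I-PYY displacement on Sf9 membranes overexpressing recombinant hY1R. Ki values are single determinations run in triplicate.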

Data set [2] has as its target T2, Corticotropin-releasing factor receptor 1 (Homo sapiens, UniProt P34998).
T2 sequence (P34998 whole entry): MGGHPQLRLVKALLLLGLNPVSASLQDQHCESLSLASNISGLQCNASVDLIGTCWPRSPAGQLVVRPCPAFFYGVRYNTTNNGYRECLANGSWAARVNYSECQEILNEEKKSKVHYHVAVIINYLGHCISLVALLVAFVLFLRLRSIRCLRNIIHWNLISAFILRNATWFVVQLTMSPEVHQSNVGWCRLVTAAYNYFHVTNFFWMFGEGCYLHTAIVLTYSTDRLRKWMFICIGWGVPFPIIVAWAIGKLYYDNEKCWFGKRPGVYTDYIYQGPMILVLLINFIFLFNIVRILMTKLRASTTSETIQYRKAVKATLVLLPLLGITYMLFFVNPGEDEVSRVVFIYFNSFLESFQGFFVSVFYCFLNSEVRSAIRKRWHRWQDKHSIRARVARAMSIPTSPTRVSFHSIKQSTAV
In words: Binding affinity to CRHR.

Data set [3] addresses T1, Neuropeptide Y receptor type 1. In words: Antagonist activity at NPY Y1 receptor in human SK-N-MC cells assessed as inhibition of NPY-induced calcium mobilization by FLIPR assay. The format is functional, cell-based. The gist of the method:
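SK-N-MC neuroblastoma cells plated at 25,000/well 4 days ahead, loaded with Fluo-3 for 1 h in 5% CO2, washed and resuspended in assay buffer (5 mM KCl, 115 mM NaCl, 0.96 mM NaH2PO4, 1 mM MgSO4, 2 mM CaCl2, 5 mM D-glucose) containing test compound.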

Data set [4] can be described thus: Plasma clearance in Sprague-Dawley rat at 1 mg/kg, iv and 3 mg/kg, po. Format: ADME, organism-based. The gist of the method:
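Overnight-fasted, jugular-vein-cannulated SD rats (water ad libitum) dosed by oral gavage (3 mg/kg in 0.5% methyl cellulose, 2 mL/kg, n = 2) or iv via the jugular vein (1.0 mg/kg in 50% PEG, 1 mL/kg, n = 2).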

Data set [5] can be described thus: Fraction unbound in Sprague-Dawley rat plasma at 1 mg/kg, iv and 3 mg/kg, po. Format: ADME, organism-based.
In data set [6] the test system is Rattus norvegicus. In words: Unbound plasma clearance in Sprague-Dawley rat 1 mg/kg, iv and 3 mg/kg, po. The format is ADME, organism-based. Conditions: in vivo.
The subject of data set [7] is Rattus norvegicus. In words: Antihypertensive activity in Sprague-Dawley rat assessed as inhibition of NPY-induced increase in arterial pressure at 3 mg/kg, iv. Format: functional. The note with it: Artery. The gist of the method: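 Overnight-fasted SD rats anesthetized with inactin (100 mg/kg ip), tracheal and femoral arterial/venous cannulae, on a heated pad. Arterial pressure and heart rate recorded every 5 s. NPY given as iv bolus every 15 min. After the third NPY bolus, compound given iv at 3 mg/kg in saline (1 mL/kg), followed by three further NPY injections.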

Data set [8] in a line: Ratio of fraction unbound drug level in brain to plasma in Mdr1a/1b knockout mouse to FVB mouse at 5 mg.kg, sc after 0.5 hrs. Format: ADME, organism-based. The gist of the method:
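Brain and plasma levels measured in Mdr1a/1b knockout and wild-type FVB mice 0.5 h after a 5 mg/kg sc dose. Brain/plasma ratios calculated from unbound fractions, measured by equilibrium dialysis of brain homogenate and plasma. Result expressed as knockout B/P over FVB B/P.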

Take `Cc1cc(C)c(-c2c(C)nn3c(NCCN)cc(C)nc23)c(C)c1`: the Ki was 2.3 µM in data set [1] and over 10 µM in data set [2].

Regarding `COc1ccc(CCNCCNc2cc(C)nc3c(-c4c(C)cc(C)cc4C)c(C)nn23)cc1`, the Ki in data set [1] amounted to 0.029 µM.

`Cc1cc(C)c(-c2c(C)nn3c(NCCNC4CCCC4)cc(C)nc23)c(C)c1`: in data set [1], the Ki stood at 0.021 µM.

Turning to `CCOc1cc(Cl)c(-c2c(C)nn3c(NCCNC4CCOCC4)cc(C)nc23)c(Cl)c1`, in data set [1], the Ki stood at 0.003 µM. In addition, in data set [3], the IC50 is 0.015 µM. Moreover, in data set [4], the clearance came out at 1.68 L/h/kg. This compound registered a fraction unbound in data set [5] of 0.029. The same compound had a CL in the data set on Rattus norvegicus [6] of 59.8 L/h/kg. The inhibition in vivo at 3 mg/kg with Rattus norvegicus [7] worked out at 47%.

Consider `Cc1cc(NCCNC2CCOCC2)n2nc(C)c(-c3c(Cl)cccc3Cl)c2n1`, for which the Ki in data set [1] was 0.007 µM.

`COc1cc(Cl)c(-c2c(C)nn3c(NCC(C)(C)NC4CCOCC4)cc(C)nc23)c(Cl)c1`: the Ki in data set [1] is 0.141 µM. Also, in data set [8], the “Knockout-to-FVB ratio of unbound brain/plasma ratio” value amounted to 4.

For the compound `COc1cc(Cl)c(-c2c(C)nn3c(NCC(C)NC4CCOCC4)cc(C)nc23)c(Cl)c1` (racemic), the Ki in data set [1] is 0.005 µM. In data set [8], the “Knockout-to-FVB ratio of unbound brain/plasma ratio” value is 10.
